In ChEMBL document CHEMBL3259553 (J Med Chem, 2014):
≈ marks a conversion by molar mass, not a printed value. Calls of active or inactive are those of the source. The rule behind the calls is not given here.

Assays:
Rattus norvegicus [1] = species on record: Rattus norvegicus; experiment: Antidyslipidemic activity in hypercholesterolemic rat model assessed as reduction in liver triglycerides; assay type: functional, organism-based
Mus musculus [2] = experiment: Antidyslipidemic activity in diet-induced obese C57Bl/6J mouse model assessed as reduction in liver size at 0.3 to 10 mg/kg, po administered daily for 23 days; assay type: functional, organism-based
Procedure, shortened: (§1)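 C57Bl/6J mice aged six weeks were fed a high fat diet for 34 weeks. Body weight and food intake were monitored. BMD and body composition were assessed on day 22, and laboratory assessments were made at study end.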

[3] = Clearance in rat at 5 mg/kg, iv; assay type: ADME, organism-based; design: dose 5 mg/kg, route intravenous; conditions: in vivo
Procedure, shortened: (§2)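 Rat pharmacokinetics after a 5 mg/kg dose given iv, or given orally as a suspension. Values are means with SD from N = 3 rats.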

Cytochrome P450 2C19 = Cytochrome P450 2C19 (Homo sapiens, UniProt P33261); experiment: Inhibition of CYP2C19 (unknown origin); assay type: ADME
Chain of Cytochrome P450 2C19 (P33261 whole entry): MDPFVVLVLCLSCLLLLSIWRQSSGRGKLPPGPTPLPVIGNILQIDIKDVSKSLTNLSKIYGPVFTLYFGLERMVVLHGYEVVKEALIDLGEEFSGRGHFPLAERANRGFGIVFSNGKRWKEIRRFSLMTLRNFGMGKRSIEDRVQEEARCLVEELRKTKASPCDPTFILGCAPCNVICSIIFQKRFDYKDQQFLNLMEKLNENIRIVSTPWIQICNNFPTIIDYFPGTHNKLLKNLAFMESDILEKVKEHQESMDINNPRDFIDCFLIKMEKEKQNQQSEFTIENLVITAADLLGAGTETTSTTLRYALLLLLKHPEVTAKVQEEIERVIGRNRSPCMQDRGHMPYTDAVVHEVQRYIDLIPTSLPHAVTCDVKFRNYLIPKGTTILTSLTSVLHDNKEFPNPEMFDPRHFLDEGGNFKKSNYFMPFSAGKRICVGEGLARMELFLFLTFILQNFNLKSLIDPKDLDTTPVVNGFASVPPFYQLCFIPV
Procedure, shortened: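 Time-dependent inhibition of the same enzyme was also assessed, with and without NADPH.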

Homo sapiens [4] = experiment: Toxicity in healthy human with mildly elevated LDL-C level assessed as effect on TSH level at 100 to 200 mg, po qd for 2 weeks; assay type: organism-based; conditions: in vivo, 336 h
Procedure, shortened: (§3)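 Healthy subjects with LDL-C >110 mg/dL received once daily oral doses for 2 weeks in a multiple ascending dose study. Free T3, free T4 and TSH were compared with placebo.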

[5] = Intrinsic clearance in human hepatocytes assessed per million cells; assay type: ADME, cell-based, Hepatocyte; conditions: read-out: CLH
Homo sapiens [6] = experiment: Toxicity in healthy human with mildly elevated LDL-C level assessed as reversible reduction in free T4 level at 100 mg, po qd for 2 weeks; assay type: organism-based; design: scale not given: the % may be the effect or the level left; conditions: in vivo, 336 h; procedure, shortened: as §3
[7] = Half life in rat at 5 mg/kg, po; assay type: ADME, organism-based; design: dose 5 mg/kg, route oral; conditions: in vivo; procedure, shortened: as §2
[8] = Plasma concentration in thyroidectomized rat at 20 mg/kg, ip measured after 6 hrs; assay type: ADME, organism-based; design: dose 20 mg/kg, route intraperitoneal
Procedure, shortened: (§4)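 Thyroidectomized rats were dosed intraperitoneally at 5, 20 or 37.5 mg/kg, with 4 rats per group. Vehicle was 4% DMSO, 15% PEG-400 and 81% of 30% HPBCD in phosphate buffer. Cardiac α-MHC hnRNA, in arbitrary units, and plasma concentration were measured 6 h after dosing. Comparators were untreated thyroidectomized rats and euthyroid rats.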

Homo sapiens [9] = experiment: Toxicity in healthy human with mildly elevated LDL-C level assessed as reversible reduction in free T4 level at 200 mg, po qd for 2 weeks; assay type: organism-based; design: scale not given: the % may be the effect or the level left; conditions: in vivo, 336 h; procedure, shortened: as §3
Oryctolagus cuniculus [10] = species on record: Oryctolagus cuniculus; experiment: Antidyslipidemic activity in hypercholesterolemic rabbit model assessed as reduction in non-HDL-C level; assay type: functional, organism-based
Homo sapiens [11] = experiment: Toxicity in healthy human with mildly elevated LDL-C level assessed as effect on effect on liver enzymes at 5 to 200 mg, po qd for 2 weeks by multiple ascending dose study; assay type: organism-based; conditions: in vivo, 336 h
Procedure, shortened: (§5)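 Multiple ascending dose study after single ascending dose study. Healthy subjects with LDL-C >110 mg/dL received once daily oral doses of 5 to 200 mg for 2 weeks. Safety and tolerability were assessed, covering QT interval, heart rate, vital signs and liver enzymes.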

Rattus norvegicus [12] = species on record: Rattus norvegicus; experiment: Antidyslipidemic activity in hypercholesterolemic rat model assessed as reduction in non-HDL-C level; assay type: functional, organism-based
Rattus norvegicus [13] = species on record: Rattus norvegicus; experiment: Toxicity in hypercholesterolemic rat model assessed as effect on TSH level; assay type: organism-based; conditions: in vivo
Mus musculus [14] = experiment: Toxicity in diet-induced obese C57Bl/6J mouse model assessed as effect on heart size at 0.3 to 10 mg/kg, po administered daily for 23 days; assay type: organism-based; design: dose 0.3-10 mg/kg, route oral; conditions: in vivo; procedure, shortened: as §1
Oryctolagus cuniculus [15] = experiment: Antidyslipidemic activity in hypercholesterolemic rabbit model assessed as reduction in lipid level in coadministered with atorvastatin; assay type: functional, organism-based
[16] = Half life in rat at 5 mg/kg, iv; assay type: ADME, organism-based; design: dose 5 mg/kg, route intravenous; conditions: in vivo; procedure, shortened: as §2
[17] = Tmax in rat at 5 mg/kg, po; assay type: ADME, organism-based; design: dose 5 mg/kg, route oral; conditions: in vivo; procedure, shortened: as §2
Caco-2 [18] = experiment: Permeability from basolateral to apical side of human Caco2 cells; assay type: ADME, cell-based
[19] = AUC in rat at 5 mg/kg, po; assay type: ADME, organism-based; design: dose 5 mg/kg, route oral; conditions: plasma
Homo sapiens [20] = experiment: Antidyslipidemic activity in healthy human with mildly elevated LDL-C level assessed as reduction in LDL-C at 50 to 200 mg, po qd for 2 weeks by multiple ascending dose study relative to placebo control; assay type: functional; design: scale not given: the % may be the effect or the level left
Procedure, shortened: (§6)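 Multiple ascending dose study lasting 2 weeks, run after a single ascending dose study. Healthy subjects with LDL-C >110 mg/dL took oral doses once daily from 5 to 200 mg. Safety, thyroid axis measures (free T4, free T3, TSH), heart rate, QT and liver enzymes were monitored. Lipid changes were compared with placebo.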

Homo sapiens [21] = experiment: Toxicity in healthy human with mildly elevated LDL-C level assessed as effect on heart rate at 5 to 200 mg, po qd for 2 weeks by multiple ascending dose study; assay type: organism-based; conditions: in vivo, 336 h; procedure, shortened: as §5
Mus musculus [22] = experiment: Toxicity in diet-induced obese C57Bl/6J mouse model assessed as effect on kidney size at 0.3 to 10 mg/kg, po administered daily for 23 days; assay type: organism-based; design: dose 0.3-10 mg/kg, route oral; conditions: in vivo; procedure, shortened: as §1
Homo sapiens [23] = experiment: Toxicity in healthy human with mildly elevated LDL-C level assessed as effect on free T3 level at 100 to 200 mg, po qd for 2 weeks; assay type: organism-based; conditions: in vivo, 336 h; procedure, shortened: as §3
Homo sapiens [24] = experiment: Antidyslipidemic activity in healthy human with mildly elevated LDL-C level assessed as reduction in triglyceride at 50 to 200 mg, po qd for 2 weeks by multiple ascending dose study relative to placebo control; assay type: functional; design: scale not given: the % may be the effect or the level left; procedure, shortened: as §6
Rattus norvegicus [25] = experiment: Toxicity in thyroidectomized rat assessed as T3 activity at 37.5 mg/kg, ip measured after 6 hrs; assay type: organism-based; design: dose 37.5 mg/kg, route intraperitoneal; conditions: in vivo
Procedure, shortened: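 Thyroidectomized rats, 4 per group, dosed ip at 5, 20 and 37.5 mg/kg in 4% DMSO, 15% PEG-400 and 81% of 30% HPBCD in phosphate buffer. Cardiac α-MHC hnRNA was measured 6 h post-dose and expressed relative to euthyroid or T3-treated full activity. Plasma exposure was measured at 6 h.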

Cytochrome P450 3A4 = Cytochrome P450 3A4 (Homo sapiens, UniProt P08684); experiment: Inhibition of CYP3A4 (unknown origin); assay type: ADME
Chain of Cytochrome P450 3A4 (P08684 whole entry): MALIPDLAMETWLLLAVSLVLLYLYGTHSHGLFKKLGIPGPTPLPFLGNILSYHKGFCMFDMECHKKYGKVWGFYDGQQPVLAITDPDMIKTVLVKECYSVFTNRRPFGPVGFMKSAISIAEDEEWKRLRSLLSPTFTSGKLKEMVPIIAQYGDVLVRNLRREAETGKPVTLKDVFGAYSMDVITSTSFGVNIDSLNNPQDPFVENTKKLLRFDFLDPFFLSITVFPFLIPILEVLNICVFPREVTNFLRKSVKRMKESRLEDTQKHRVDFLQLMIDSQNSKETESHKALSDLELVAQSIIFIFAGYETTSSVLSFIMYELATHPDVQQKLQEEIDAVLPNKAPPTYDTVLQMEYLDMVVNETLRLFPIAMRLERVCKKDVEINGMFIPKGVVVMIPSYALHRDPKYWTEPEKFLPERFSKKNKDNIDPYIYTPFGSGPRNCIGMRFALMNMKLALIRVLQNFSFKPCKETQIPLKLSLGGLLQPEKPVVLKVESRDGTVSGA

Rattus norvegicus [26] = experiment: Cmax in rat at 5 mg/kg, po; assay type: ADME, organism-based; design: dose 5 mg/kg, route oral; conditions: in vivo; procedure, shortened: as §2
Homo sapiens [27] = experiment: Toxicity in healthy human with mildly elevated LDL-C level assessed as effect on vital signs at 5 to 200 mg, po qd for 2 weeks by multiple ascending dose study; assay type: organism-based; conditions: in vivo, 336 h; procedure, shortened: as §5
Rattus norvegicus [28] = species on record: Rattus norvegicus; experiment: Toxicity in hypercholesterolemic rat model assessed as effect on central thyroid axis; assay type: organism-based; conditions: in vivo
[29] = Solubility of the compound at pH 7.04; conditions: buffer
Caco-2 [30] = experiment: Permeability from apical to basolateral side of human Caco2 cells; assay type: ADME, cell-based
Oryctolagus cuniculus [31] = species on record: Oryctolagus cuniculus; experiment: Antidyslipidemic activity in hypercholesterolemic rabbit model assessed as reduction in liver triglycerides; assay type: functional, organism-based
Rattus norvegicus [32] = experiment: Cardiotoxicity in thyroidectomized rat assessed as induction of alpha-MHC hnRNA expression in cardiac myocyte at 5 to 37.5 mg/kg, ip measured after 6 hrs; assay type: toxicity, organism-based, Heart; design: dose 5-37.5 mg/kg, route intraperitoneal; conditions: in vivo; procedure, shortened: as §4
[33] = Fraction unbound in human; assay type: ADME, organism-based; conditions: in vivo
Oryctolagus cuniculus [34] = species on record: Oryctolagus cuniculus; experiment: Toxicity in hypercholesterolemic rabbit model assessed as effect on TSH level; assay type: organism-based; conditions: in vivo
Cytochrome P450 3A5 = Cytochrome P450 3A5 (Homo sapiens, UniProt P20815); experiment: Inhibition of CYP3A5 (unknown origin); assay type: ADME
Chain of Cytochrome P450 3A5 (P20815 whole entry): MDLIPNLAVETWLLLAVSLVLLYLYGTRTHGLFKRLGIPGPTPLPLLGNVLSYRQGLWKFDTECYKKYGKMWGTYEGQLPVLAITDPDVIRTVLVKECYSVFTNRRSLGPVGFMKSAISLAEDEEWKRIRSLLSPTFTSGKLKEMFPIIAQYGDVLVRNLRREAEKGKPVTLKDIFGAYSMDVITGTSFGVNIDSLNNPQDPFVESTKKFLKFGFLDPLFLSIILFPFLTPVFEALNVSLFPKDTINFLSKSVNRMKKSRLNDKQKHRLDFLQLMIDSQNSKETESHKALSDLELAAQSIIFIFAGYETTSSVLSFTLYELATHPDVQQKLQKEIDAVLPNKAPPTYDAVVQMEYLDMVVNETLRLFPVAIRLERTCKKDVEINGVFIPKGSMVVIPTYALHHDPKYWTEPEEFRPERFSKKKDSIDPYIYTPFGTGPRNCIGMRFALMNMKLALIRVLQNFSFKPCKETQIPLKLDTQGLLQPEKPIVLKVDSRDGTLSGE

[35] = AUC in rat at 5 mg/kg, iv; assay type: ADME, organism-based; design: dose 5 mg/kg, route intravenous; conditions: plasma
Homo sapiens [36] = experiment: Antidyslipidemic activity in healthy human with mildly elevated LDL-C level assessed as reduction in lipids at 80 mg, po qd; assay type: functional, organism-based
Mus musculus [37] = species on record: Mus musculus; experiment: Antidyslipidemic activity in diet-induced obese C57Bl/6J mouse model assessed as improvement of insulin sensitivity; assay type: functional, organism-based

clearance [3]: 2.35 mL/min/kg | IC50 (Cytochrome P450 2C19): > 50 µM | hepatocyte CLint [5]: 1.04 µL/min/1e6 cells | half-life [7]: 4.08 h | concentration at 6 h [8]: 57 µM | half-life [16]: 3.4 h | Tmax [17]: 6 h | permeability (Caco-2 [18]): permeable | AUC [19]: 17400 ng·h/mL | IC50 (Cytochrome P450 3A4): > 50 µM | Cmax (Rattus norvegicus [26]): 1710 ng/mL | solubility [29]: 1 µM (≈ 0.435 µg/mL) | permeability (Caco-2 [30]): 1.37 ×10⁻⁶ cm/s | Fu [33]: 0.6% | IC50 (Cytochrome P450 3A5): > 50 µM | AUC [35]: 38100 ng·h/mL
Structure (SMILES): CC(C)c1cc(Oc2c(Cl)cc(-n3nc(C#N)c(=O)[nH]c3=O)cc2Cl)n[nH]c1=O [RESMETIROM]
Activity (Rattus norvegicus [1]): Active | Activity (Mus musculus [2]): Active | Activity (Homo sapiens [4]): Non-toxic | Activity (Homo sapiens [6]): 10% | Activity (Homo sapiens [9]): 20% | Activity (Oryctolagus cuniculus [10]): Active | Activity (Homo sapiens [11]): Non-toxic | Activity (Rattus norvegicus [12]): Active | Activity (Rattus norvegicus [13]): Non-toxic | Activity (Mus musculus [14]): Non-toxic | Activity (Oryctolagus cuniculus [15]): Active | Activity (Homo sapiens [20]): <=30% | Activity (Homo sapiens [21]): Non-toxic | Activity (Mus musculus [22]): Non-toxic | Activity (Homo sapiens [23]): Non-toxic | Activity (Homo sapiens [24]): <=60% | Activity (Rattus norvegicus [25]): 0% | Activity (Homo sapiens [27]): Non-toxic | Activity (Rattus norvegicus [28]): Non-toxic | Activity (Oryctolagus cuniculus [31]): Active | Activity (Rattus norvegicus [32]): Non-toxic | Activity (Oryctolagus cuniculus [34]): Non-toxic | Activity (Homo sapiens [36]): Active | Activity (Mus musculus [37]): Active
